The test system of test [1] is Candida albicans. Briefly: Antimicrobial activity against Candida albicans DSM1665 assessed as inhibition of microbial growth up to 67 ug/ml incubated for 24 to 48 hrs by serial dilution assay. It counts as functional, organism-based. The procedure, abridged: (§1)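 Yeasts and fungi were tested by serial dilution in MYC medium (1.0% phytone peptone, 1.0% glucose, 50 mM HEPES, pH 7.0). Compound from a 1 mg/mL MeOH stock was dried in row A, then inoculum at 1:100 in medium was added and diluted 1:1 down the plate (66.7 to 0.1 μg/mL). Incubation was 30 °C, 600 rpm shaking, 24−48 h. MIC is the lowest concentration with no visible growth.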

Test [2] relates to Wickerhamomyces anomalus. In words: Antimicrobial activity against Pichia anomala DSM6766 assessed as inhibition of microbial growth up to 67 ug/ml incubated for 24 to 48 hrs by serial dilution assay. It counts as functional, organism-based. The procedure, abridged:
as §1

In test [3] the test system is Escherichia coli. In words: Antimicrobial activity against Escherichia coli DSM1116 assessed as inhibition of microbial growth up to 67 ug/ml incubated for 24 to 48 hrs by serial dilution assay. The test is classed as functional, organism-based. An outline of the steps: (§2)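 Broth microdilution in EBS medium (peptone, glucose, meat and yeast extract, 50 mM HEPES, pH 7.0). A 1 mg/mL MeOH stock was dried in the first row, then pathogen diluted 1:100 in medium was added and serially diluted 1:1 (66.7 to 0.1 μg/mL tested). Plates were shaken at 600 rpm, 30 °C, for 24−48 h. MIC is the lowest concentration preventing visible growth; blank wells served as negative control.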

The test system of test [4] is Chromobacterium violaceum. In words: Antimicrobial activity against Chromobacterium violaceum DSM30191 assessed as inhibition of microbial growth up to 67 ug/ml incubated for 24 to 48 hrs by serial dilution assay. It counts as functional, organism-based. The procedure, abridged: as §2
For test [5], the system named is L929. In words: Cytotoxicity against mouse L929 cells incubated for 5 days by MTT assay. To be noted: L929, 120 h. It counts as cell-based. An outline of the steps:
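L929 mouse fibroblasts were grown in EBM-2 with 10% FBS at 37 °C under 10% CO₂. Serial dilutions from a 1 mg/mL MeOH stock were added to cell suspension (50 000/mL) and incubated 5 days. Read-out was MTT with absorbance at 590 nm. IC₅₀ (50% growth inhibition versus control) was taken from dose−response curves; methanol was the negative control.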
For orientation: Formazan colour is commonly taken as a measure of viable cells.

Test [6] has as its system Micrococcus luteus. In words: Antimicrobial activity against Micrococcus luteus DSM1790 assessed as inhibition of microbial growth up to 67 ug/ml incubated for 24 to 48 hrs by serial dilution assay. The test is classed as functional, organism-based. An outline of the steps: as §2
The test system of test [7] is Staphylococcus aureus. In words: Antimicrobial activity against Staphylococcus aureus DSM346 assessed as inhibition of microbial growth incubated for 24 to 48 hrs by serial dilution assay. The test is classed as functional. An outline of the steps:
as §2

Test [8] has as its system Mucor hiemalis. In words: Antimicrobial activity against Mucor hiemalis DSM2656 […] assessed as inhibition of microbial growth incubated for 24 to 48 hrs by serial dilution assay. It counts as functional. The procedure, abridged:
as §1

Test [9] has as its system Schizosaccharomyces pombe. In words: Antimicrobial activity against Schizosaccharomyces pombe DSM70572 assessed as inhibition of microbial growth up to 67 ug/ml incubated for 24 to 48 hrs by serial dilution assay. It counts as functional, organism-based. An outline of the steps: as §1
Test [10] relates to Pseudomonas aeruginosa. In words: Antimicrobial activity against Pseudomonas aeruginosa DSM50071 assessed as inhibition of microbial growth up to 67 ug/ml incubated for 24 to 48 hrs by serial dilution assay. The test is classed as functional, organism-based. An outline of the steps:
as §2

The test system of test [11] is Bacillus subtilis. Briefly: Antimicrobial activity against Bacillus subtilis DSM10 assessed as inhibition of microbial growth incubated for 24 to 48 hrs by serial dilution assay. The test is classed as functional. An outline of the steps: as §2
In test [12] the test system is Bacillus subtilis. Briefly: Antimicrobial activity against Bacillus subtilis DSM10 assessed as inhibition of microbial growth up to 67 ug/ml incubated for 24 to 48 hrs by serial dilution assay. It counts as functional, organism-based. An outline of the steps: as §2
Test [13] relates to Staphylococcus aureus. In words: Antimicrobial activity against Staphylococcus aureus DSM346 assessed as inhibition of microbial growth up to 67 ug/ml incubated for 24 to 48 hrs by serial dilution assay. It counts as functional, organism-based. An outline of the steps:
as §2

The subject of test [14] is Mucor hiemalis. In words: Antimicrobial activity against Mucor hiemalis DSM2656 […] assessed as inhibition of microbial growth up to 67 ug/ml incubated for 24 to 48 hrs by serial dilution assay. It counts as functional, organism-based. The procedure, abridged:
as §1

Test [15] has as its system Pseudomonas aeruginosa. In words: Antimicrobial activity against Pseudomonas aeruginosa DSM50071 assessed as inhibition of microbial growth incubated for 24 to 48 hrs by serial dilution assay. The test is classed as functional, organism-based. The procedure, abridged: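 Broth serial dilution in EBS medium (0.5% peptone, 0.5% glucose, 0.1% meat extract, 0.1% yeast extract, 50 mM HEPES, pH 7.0). Compound stock (1 mg/mL in MeOH) was dried in the first row, then the bacterium was added as a 1:100 inoculum:medium mix. Twofold dilutions covered 66.7 to 0.1 μg/mL. Plates were shaken at 600 rpm, 30 °C, for 24–48 h. MIC was the lowest concentration with no visible growth.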

Test [16] concerns Escherichia coli. Briefly: Antimicrobial activity against Escherichia coli DSM1116 assessed as inhibition of microbial growth incubated for 24 to 48 hrs by serial dilution assay. It counts as functional. The procedure, abridged:
as §2

Test [17] deals with Chromobacterium violaceum. In words: Antimicrobial activity against Chromobacterium violaceum DSM30191 assessed as inhibition of microbial growth incubated for 24 to 48 hrs by serial dilution assay. The test is classed as functional. An outline of the steps:
as §2

Test [18] has as its system Micrococcus luteus. In words: Antimicrobial activity against Micrococcus luteus DSM1790 assessed as inhibition of microbial growth incubated for 24 to 48 hrs by serial dilution assay. The test is classed as functional. The procedure, abridged:
as §2

The test system of test [19] is Schizosaccharomyces pombe. Briefly: Antimicrobial activity against Schizosaccharomyces pombe DSM70572 assessed as inhibition of microbial growth incubated for 24 to 48 hrs by serial dilution assay. It counts as functional, organism-based. The procedure, abridged: (§3)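 Broth serial dilution in MYC medium (1.0% phytone peptone, 1.0% glucose, 50 mM HEPES, pH 7.0). Compound stock (1 mg/mL in MeOH) was dried in the first row, then the yeast was added as a 1:100 inoculum:medium mix. Twofold serial dilutions covered 66.7 to 0.1 μg/mL. Plates were shaken at 600 rpm, 30 °C, for 24–48 h. MIC was the lowest concentration with no visible growth. Blank wells served as negative controls.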

The subject of test [20] is Candida albicans. Briefly: Antimicrobial activity against Candida albicans DSM1665 assessed as inhibition of microbial growth incubated for 24 to 48 hrs by serial dilution assay. It counts as functional, organism-based. An outline of the steps:
as §3

In test [21] the test system is Wickerhamomyces anomalus. Briefly: Antimicrobial activity against Pichia anomala DSM6766 assessed as inhibition of microbial growth incubated for 24 to 48 hrs by serial dilution assay. It counts as functional, organism-based. An outline of the steps:
as §3

Values after ≈ are worked out from the molar mass of the structure shown. Active and inactive are the calls of the source. No cut-off for these calls is given here. A value given as a limit tells only on which side of the number the result lay.

Turning to `CC1(C)CCC[C@]1(C)c1ccc(C(=O)OCC[C@@](C)(O)CC(=O)O)cc1`, the inhibition result in [1], in test [2], in test [3], in test [4], in test [6] and in test [9] was “inactive” in each case. The inhibition result in test [10] is “inactive”. Besides, the IC50 in [5] is over 10 µg/mL. Further, the MIC in test [7], in test [8] and in test [11] was 67 µg/mL throughout.
Turning to `CC1(C)CCC[C@]1(C)c1ccc(C(=O)O)cc1`, the inhibition entry in test [1], in test [2], in test [3], in test [4], in test [12] and in test [6] was “inactive” in each case. Moreover, the inhibition result in test [13], in test [9] and in test [10] was “inactive” in each case. In addition, the IC50 in [5] was over 10 µg/mL. Besides, in [8], the MIC came to 67 µg/mL.
Take `CC(O)(COC(=O)c1ccc([C@@]2(C)C[C@H](O)CC2(C)C)cc1)C(=O)O` (some centres not stated): the inhibition entry in test [1], in test [2], in [3], in test [4], in test [12] and in test [6] was “inactive” each time. Besides, the inhibition result in test [9], in test [10] and in test [14] was “inactive” throughout. In test [5], this compound had an IC50 of over 10 µg/mL. In addition, the MIC in test [7] worked out at 67 µg/mL.
Consider GENTAMICIN, for which the MIC in test [15] was determined as 42 µg/mL.
For the compound `CN(C)[C@@H]1C(O)=C(C(N)=O)C(=O)[C@@]2(O)C(O)=C3C(=O)c4c(O)cccc4[C@@](C)(O)[C@H]3[C@H](O)[C@@H]12.Cl` [OXYTETRACYCLINE HYDROCHLORIDE], the MIC is 0.83 µg/mL in [16]; 0.83 µg/mL in test [17]; 0.42 µg/mL in test [18]; 0.21 µg/mL in [7]; 0.83 µg/mL in test [11].
On to `CC1(C)[C@@H](O)C(=O)C[C@]1(C)c1ccc(C(=O)O)cc1`, for which the inhibition entry in test [1], in test [2], in test [3], in [4], in test [12] and in test [6] was “inactive” each time. Further, the inhibition entry in test [13], in test [9], in test [10] and in [14] was “inactive” throughout. Further, the IC50 in test [5] was over 10 µg/mL.
For the compound NYSTATIN, the MIC in test [19] was found to be 33.3 µg/mL; in test [20], 67 µg/mL; in [8], 67 µg/mL; in test [21], 33.3 µg/mL.
In the case of `CC1(C)CC(=O)C[C@]1(C)C1=CC=C(C(=O)OCC[C@@](C)(O)CC(=O)O)CC1`, the inhibition result in [1], in test [2], in test [3], in test [4], in test [12] and in [6] was “inactive” in each case. Also, the inhibition entry in test [13], in test [9], in test [10] and in [14] was “inactive” in each case. Moreover, in test [5], the IC50 is over 10 µg/mL.
As to `CC1(C)CC[C@@H](O)[C@]1(C)c1ccc(C(=O)OCC[C@@](C)(O)CC(=O)O)cc1`, the inhibition entry in test [1], in test [2], in [3], in test [4], in [12] and in test [6] was “inactive” each time. Further, the inhibition entry in [9], in test [10] and in [14] was “inactive” each time. Also, 2.8 µg/mL (≈ 7.4 µM) corresponded to half-maximal inhibition in test [5] (IC50). The MIC in test [7] was found to be 67 µg/mL.
In the case of `CC1(C)CC(=O)C[C@]1(C)c1ccc(C(=O)OCC[C@@](C)(O)CC(=O)O)cc1`, the inhibition entry in test [1], in [2], in test [3], in test [4], in [12] and in [6] was “inactive” in each case. In addition, the inhibition entry in [13], in [9], in [10] and in test [14] was “inactive” in each case. In addition, the IC50 in test [5] is over 10 µg/mL.

As usually defined, the IC50 is the concentration at which inhibition is half-maximal. High values mean a need for much substance, low ones inhibition by little substance. As a reminder, the MIC is the lowest concentration that inhibits growth of the organism.

For the origin of these results see ChEMBL document CHEMBL3580532, “Deconins A-E: Cuparenic and Mevalonic or Propionic Acid Conjugates from the Basidiomycete Deconica sp. 471” (J Nat Prod, 2015).
